Results from article PMC9930943 (Asian Pacific Journal of Cancer Prevention : APJCP, 2022).
Like-named read-outs stand apart in the source and are kept apart here.

Tests used:
AGO1522 cells = assay: MTT cell viability assay, AGO1522; type: cell-based, human; conditions: for IC50: Homo sapiens, Skin fibroblast
Procedure, shortened: (§1)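 U-87MG (RPMI-1640, 7.5 × 10³ cells/well, 24 h attachment) and AGO1522 (low-glucose DMEM) grown with 10% FBS and pen/strep at 37°C, 5% CO₂. DMSO stocks diluted in medium to 3, 6.25, 12.5, 25, 50 and 100 µM, for 24 and 48 h. MTT 5 mg/ml for 4 h, formazan dissolved in DMSO, A570 nm. Viability relative to untreated cells; IC50 calculated. Triplicates, three experiments.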

[1] = test system: intracellular ROS in U-87MG cells; assay: Intracellular ROS assay with DCFH-DA probe; type: cell-based, human; conditions: 11.91 M (so in the source), 12 hours, P < 0.01
Procedure, shortened: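 6 × 10⁵ U-87MG cells/well attached for 24 h, then given 11.91 µM for 12 h. Loaded with DCFH-DA (10 µM final) in serum-free medium for 30 min at 37°C in the dark and washed twice with RPMI 1640. DCF fluorescence of 1 × 10⁴ cells read on a fluorescence plate reader as RFU. Three independent experiments.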

U-87MG cells [2] = assay: PI staining cell cycle analysis by flow cytometry; type: cell-based, human; conditions: 11.91 µM, 24 hours
Procedure, shortened: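 6 × 10⁵ U-87MG cells/well attached for 24 h, then given 11.91 µM for 24 h. Detached with trypsin-EDTA at 37°C for 2 min, fixed in cold 70% ethanol for 1 h. Stained 30 min at RT in the dark in 1 ml 0.1% sodium citrate with 0.05 mg PI and 50 µg RNase. Sub-G1, G0/G1, S and G2/M percentages by flow cytometry.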

[3] = test system: caspase-3 activity in U-87MG cells; assay: Caspase-3/CPP32 fluorometric activity assay; type: cell-based, human; conditions: 11.91 µM, 24 hours (method: 12 hours), P<0.01
U-87MG cells [4] = assay: MTT cell viability assay, U-87MG; type: cell-based; conditions: Homo sapiens
Procedure, shortened: as §1

[5] = 24 h, read-out: IC50 AGO1522 24 hours
[6] = 48 h, read-out: IC50 AGO1522 48 hours
[7] = 24 h, read-out: IC50 U-87MG 24 hours
[8] = 48 h, read-out: IC50 U-87MG 48 hours

Compound | effects on normal skin cells of AGO1522 (AGO1522 cells; AGO1522 cells, in words) | level of ROS compared to unexposed cells [1] | cells in G1 (U-87MG cells [2]) [%] | caspase 3 activation compared to unexposed cells [3] | IC50 (AGO1522 cells; [5]) [µM] | IC50 (AGO1522 cells; [6]) [µM] | IC50 (U-87MG cells [4]; [7]) [µM] | IC50 (U-87MG cells [4]; [8]) [µM]
5-(6-bromo-2-chloroquinolin-3-yl)-9a-hydroxy-8,8-dimethyl-4-nitro-2,3,5,5a,7,8,9,9a-octahydroimidazo[1,2-a]quinolin-6(1H)-one [5c] | minimal effects | significantly higher | 41 | significant increase | – | – | – | –
CC(=O)O[C@H]1C(=O)[C@@]2(C)[C@H]([C@H](OC(=O)c3ccccc3)[C@]3(O)C[C@H](OC(=O)[C@H](O)[C@@H](NC(=O)c4ccccc4)c4ccccc4)C(C)=C1C3(C)C)[C@]1(OC(C)=O)CO[C@@H]1C[C@@H]2O [Paclitaxel, reference compound] | – | – | – | – | 42.9 ± 1.42 | 25.8 ± 1.09 | 17.4 ± 0.85 | 42.2 ± 0.78
O=c1[nH]c(O)c(C2C([N+](=O)[O-])=C3NCCN3c3nc4cc(Cl)ccc4cc32)c(=O)[nH]1 (stereo not drawn) [5e, 5-(9-chloro-4-nitro-1,2,3,5-tetrahydrobenzo[g]imidazo[1,2-a] [1,8]naphthyridin-5-yl) -6-hydroxypyrimidine-2,4 (1H, 3H) -dione] | – | – | – | – | 43 ± 0.89 | 22.9 ± 0.95 | 22.6 ± 0.84 | 16.3 ± 1.03
